Laboratory results reported in ChEMBL document CHEMBL1157475, “Selective influence on contextual memory: physiochemical properties associated with selectivity of benzodiazepine ligands at GABAA receptors containing the alpha5 subunit” (J Med Chem, 2008).
The source made the active and inactive calls. No cut-off for these calls is given here.

Tests used:
[1] = biological target: T1, Gamma-aminobutyric acid receptor subunit alpha-1 (Homo sapiens, UniProt P14867+P18507+P47870); assay: Binding affinity to GABAA alpha-1-beta-2-gamma-2 receptor
T1 sequence (P14867 whole entry): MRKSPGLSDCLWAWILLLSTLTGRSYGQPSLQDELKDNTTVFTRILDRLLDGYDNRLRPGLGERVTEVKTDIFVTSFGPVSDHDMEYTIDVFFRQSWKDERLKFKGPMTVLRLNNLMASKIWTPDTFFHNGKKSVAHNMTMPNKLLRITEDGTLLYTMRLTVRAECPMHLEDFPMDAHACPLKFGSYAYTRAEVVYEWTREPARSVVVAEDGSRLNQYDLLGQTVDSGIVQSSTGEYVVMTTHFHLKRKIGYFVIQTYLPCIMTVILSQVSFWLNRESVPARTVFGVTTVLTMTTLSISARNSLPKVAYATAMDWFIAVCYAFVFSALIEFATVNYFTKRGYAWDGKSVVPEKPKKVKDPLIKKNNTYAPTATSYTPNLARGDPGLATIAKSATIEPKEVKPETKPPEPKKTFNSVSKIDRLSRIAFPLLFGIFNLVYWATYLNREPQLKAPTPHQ

[2] = biological target: T2, Gamma-aminobutyric acid receptor subunit alpha-5 (Homo sapiens, UniProt P18507+P31644+P47870); assay: Binding affinity to GABAA alpha-5-beta-2-gamma-2 receptor
T2 sequence (P31644 whole entry): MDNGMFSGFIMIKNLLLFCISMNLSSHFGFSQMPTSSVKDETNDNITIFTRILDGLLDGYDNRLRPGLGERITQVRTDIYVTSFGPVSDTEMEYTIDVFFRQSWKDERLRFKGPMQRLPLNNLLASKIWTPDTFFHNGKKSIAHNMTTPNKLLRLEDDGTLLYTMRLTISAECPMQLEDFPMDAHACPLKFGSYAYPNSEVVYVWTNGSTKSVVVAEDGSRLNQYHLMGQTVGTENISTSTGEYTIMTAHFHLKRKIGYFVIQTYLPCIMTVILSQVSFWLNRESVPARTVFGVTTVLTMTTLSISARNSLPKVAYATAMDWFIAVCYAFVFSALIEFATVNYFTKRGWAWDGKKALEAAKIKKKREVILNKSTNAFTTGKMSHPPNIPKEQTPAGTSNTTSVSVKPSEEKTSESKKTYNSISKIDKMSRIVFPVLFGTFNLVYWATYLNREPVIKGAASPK
Outline: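 Sf-9 insect cells infected with baculovirus carrying α5, β2 and γ2 subunits in equimolar ratio (2 MOI), harvested 60 h post-infection, then homogenized in 50 mM Tris-HCl pH 7.7. Incubated 90 min at 0 °C in triplicate; filtration and scintillation counting.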

[3] = biological target: T3, GABA-A receptor; alpha-1/beta-3/gamma-2 (Homo sapiens, UniProt P14867+P18507+P28472); assay: Binding affinity to GABAA alpha-1-beta-3-gamma-2 receptor; format: protein-complex assay
T3 sequence (P14867 whole entry): T1 sequence (P14867 whole entry)
T3 sequence (P18507 whole entry): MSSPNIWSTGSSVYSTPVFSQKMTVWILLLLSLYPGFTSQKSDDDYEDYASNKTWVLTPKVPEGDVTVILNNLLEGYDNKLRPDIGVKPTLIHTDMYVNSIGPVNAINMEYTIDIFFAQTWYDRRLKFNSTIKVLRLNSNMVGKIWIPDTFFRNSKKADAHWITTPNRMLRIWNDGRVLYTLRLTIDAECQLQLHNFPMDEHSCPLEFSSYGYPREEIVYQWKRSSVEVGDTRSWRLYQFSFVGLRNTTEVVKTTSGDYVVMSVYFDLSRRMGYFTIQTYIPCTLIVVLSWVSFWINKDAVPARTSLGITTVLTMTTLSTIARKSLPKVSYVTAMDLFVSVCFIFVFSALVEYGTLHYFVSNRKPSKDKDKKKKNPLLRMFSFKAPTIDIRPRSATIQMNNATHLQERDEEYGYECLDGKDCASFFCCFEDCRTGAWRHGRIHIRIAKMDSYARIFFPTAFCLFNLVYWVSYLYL
T3 sequence (P28472 whole entry): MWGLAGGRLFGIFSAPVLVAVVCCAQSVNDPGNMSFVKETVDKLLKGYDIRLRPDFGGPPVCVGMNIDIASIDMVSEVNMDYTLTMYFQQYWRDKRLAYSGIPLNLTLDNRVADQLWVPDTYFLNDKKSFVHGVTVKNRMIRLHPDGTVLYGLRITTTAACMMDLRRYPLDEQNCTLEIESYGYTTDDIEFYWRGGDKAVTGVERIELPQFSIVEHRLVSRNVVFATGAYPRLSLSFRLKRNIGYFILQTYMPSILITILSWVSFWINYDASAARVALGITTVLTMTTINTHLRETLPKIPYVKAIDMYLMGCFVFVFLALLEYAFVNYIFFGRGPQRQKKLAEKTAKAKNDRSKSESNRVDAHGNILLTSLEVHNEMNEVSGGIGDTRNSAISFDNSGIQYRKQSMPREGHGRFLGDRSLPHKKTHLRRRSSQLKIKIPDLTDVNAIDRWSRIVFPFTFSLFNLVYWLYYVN

[4] = biological target: T2, Gamma-aminobutyric acid receptor subunit alpha-5; assay: Displacement of [3H]Ro15-4513 from GABAA alpha-5-beta-2-gamma-2 receptor expressed in Sf9 baculovirus system
Outline: (§1)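 Homogenates of Sf-9 cells infected 60 h earlier with baculoviruses for each of the three subunits (2 MOI, equimolar), in 50 mM Tris-HCl pH 7.7. Competition against 0.5–1.0 nM [3H]-Ro15-4513, with unlabeled ligand from 40 pM to 10 µM (ethanol below 0.1%). Incubated 90 min at 0 °C, in triplicate. Separated by rapid filtration and read by scintillation counting.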

[5] = biological target: T1, Gamma-aminobutyric acid receptor subunit alpha-1; assay: Displacement of [3H]Ro15-4513 from GABAA alpha-1-beta-2-gamma-2 receptor expressed in Sf9 baculovirus system; outline: as §1
[6] = test system: Mus musculus; assay: Inhibition of scopolamine-induced impairment of contextual memory in C57BL/6J mouse at 10 mg/kg, ip after 24 hrs; format: functional, organism-based; parameters: dose 10 mg/kg
Outline: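 Male C57Bl/6 mice, 7–12 weeks old, given ip vehicle (0.9% saline with 2.5% encapsin), scopolamine 1.5 mg/kg, or scopolamine plus ligand. After 20 min: context exposure, then three 33 s tones (85 dB, 2.9 kHz), each ending with a 0.75 mA footshock. Freezing scored over 4 min in the same context 24 h later.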

[7] = Selectivity for GABAA alpha-5-beta-3-gamma-2 receptor over GABAA alpha-1-beta-3-gamma-2 receptor
[8] = biological target: T4, GABA A receptor alpha-4/beta-3/gamma-2 (Homo sapiens, UniProt P18507+P28472+P48169); assay: Binding affinity to GABAA alpha-4-beta-3-gamma-2 receptor; format: protein-complex assay
[9] = biological target: T5, GABA-A receptor; alpha-6/beta-3/gamma-2 (Homo sapiens, UniProt P18507+P28472+Q16445); assay: Activity at GABAA alpha-6-beta-3-gamma-2 receptor expressed in Xenopus oocytes assessed as potentiation of GABA-induced chloride current at 1 uM; format: cell-based; details: Oocyte
[10] = Selectivity for GABAA alpha-5-beta-3-gamma-2 receptor over GABAA alpha-6-beta-3-gamma-2 receptor
[11] = Selectivity for GABAA alpha-5-beta-3-gamma-2 receptor over GABAA alpha-2-beta-3-gamma-2 receptor
[12] = test system: Mus musculus; assay: Anticonvulsant activity in C57BL/6J mouse assessed as inhibition of increase in excitatory tone in brain at 30 mg/kg, ip; format: functional, organism-based; parameters: dose 30 mg/kg
[13] = biological target: T5, GABA-A receptor; alpha-6/beta-3/gamma-2; assay: Binding affinity to GABAA alpha-6-beta-3-gamma-2 receptor; format: protein-complex assay
[14] = Selectivity for GABAA alpha-5-beta-3-gamma-2 receptor over GABAA alpha-4-beta-3-gamma-2 receptor
[15] = biological target: GABA-A receptor; alpha-2/beta-3/gamma-2 (Homo sapiens) (UniProt P18507+P28472+P47869); assay: Activity at GABAA alpha-2-beta-3-gamma-2 receptor expressed in Xenopus oocytes assessed as potentiation of GABA-induced chloride current at 1 uM; format: cell-based; details: Oocyte
[16] = biological target: T4, GABA A receptor alpha-4/beta-3/gamma-2; assay: Activity at GABAA alpha-4-beta-3-gamma-2 receptor expressed in Xenopus oocytes assessed as potentiation of GABA-induced chloride current at 1 uM; format: cell-based; details: Oocyte
[17] = Selectivity for GABAA alpha-5-beta-3-gamma-2 receptor over GABAA alpha-3-beta-3-gamma-2 receptor

T5 sequence (Q16445 whole entry, one chain of several): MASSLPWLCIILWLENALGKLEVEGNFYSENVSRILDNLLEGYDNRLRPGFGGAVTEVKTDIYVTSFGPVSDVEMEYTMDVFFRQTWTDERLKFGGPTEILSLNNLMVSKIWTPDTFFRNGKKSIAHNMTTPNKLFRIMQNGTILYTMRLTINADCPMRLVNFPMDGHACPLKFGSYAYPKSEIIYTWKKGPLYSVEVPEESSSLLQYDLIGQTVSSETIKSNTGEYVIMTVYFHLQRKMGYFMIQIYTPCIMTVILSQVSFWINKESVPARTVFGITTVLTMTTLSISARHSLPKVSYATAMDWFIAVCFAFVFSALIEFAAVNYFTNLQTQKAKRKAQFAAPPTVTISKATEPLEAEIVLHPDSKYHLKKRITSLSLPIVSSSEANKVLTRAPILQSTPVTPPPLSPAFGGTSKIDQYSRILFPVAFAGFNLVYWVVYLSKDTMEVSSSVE
T4 sequence (P48169 whole entry, one chain of several): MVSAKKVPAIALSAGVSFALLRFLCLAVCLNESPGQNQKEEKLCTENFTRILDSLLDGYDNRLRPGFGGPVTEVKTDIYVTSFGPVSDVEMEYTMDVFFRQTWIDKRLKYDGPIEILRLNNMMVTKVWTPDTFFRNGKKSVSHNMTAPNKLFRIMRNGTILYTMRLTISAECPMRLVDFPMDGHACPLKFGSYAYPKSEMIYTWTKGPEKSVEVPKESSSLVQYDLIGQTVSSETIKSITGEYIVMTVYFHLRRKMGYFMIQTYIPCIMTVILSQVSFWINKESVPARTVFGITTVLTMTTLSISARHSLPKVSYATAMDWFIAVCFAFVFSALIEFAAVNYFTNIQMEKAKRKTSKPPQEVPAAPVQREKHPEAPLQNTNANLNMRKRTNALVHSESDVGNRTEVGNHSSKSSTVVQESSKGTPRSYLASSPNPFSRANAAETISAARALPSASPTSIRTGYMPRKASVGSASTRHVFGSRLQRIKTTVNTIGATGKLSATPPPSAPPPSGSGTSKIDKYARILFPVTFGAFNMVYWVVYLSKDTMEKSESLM

Compound	Kd [1] [nM]	Kd [2] [nM]	Ki [3] [nM]	further results
COCc1c(C(=O)OC(C)C)ncc2[nH]c3ccc(OCc4ccccc4)cc3c12 [ABECARNIL]	1	8.4		
Cn1c(=O)c2cc(Cl)ccc2n2cnc(CCl)c12			500	Ki [2]: 500 nM
Cn1c(=O)c2cc(Cl)ccc2n2cnc(C(=O)OCC3CC3)c12			16.4	Ki [2]: 9.8 nM
CSC1SC(C(=O)c2ccc(Cl)cc2)C2CC(C)(C)CC(=O)C12 (stereo unspecified)				IC50 [4]: 210 nM; IC50 [5]: 580 nM
COCc1ncn2c1CN(C)C(=O)c1cc(Cl)ccc1-2			920	Activity [6]: Active; Selectivity ratio [7]: 20; Ki [8]: > 300 nM; Activity [9]: 4%; Activity [10]: 20; Selectivity ratio [11]: 20; Activity [12]: Active; Ki [13]: 9000 nM; Activity [14]: 20; Activity [15]: 4%; Activity [16]: 4%; Selectivity Index [17]: 20
O=C1C2C=Nc3ccccc3C2=NN1c1ccc(Cl)cc1 (stereo unspecified) [CGS-9896]	0.3	40		
CCOC(=O)c1ncn2c1[C@@H]1CCN1C(=O)c1cc(C#C[Si](C)(C)C)ccc1-2	83	2.6		
CCCCC(=O)c1ncn2c3ccc(Cl)cc3c(=O)n(C)c12			1580	Ki [2]: 166 nM
Cc1nn(Cc2nc(-c3cccc([N+](=O)[O-])c3)cs2)c(C)c1Br				IC50 [4]: > 10000 nM; IC50 [5]: > 10000 nM
Nc1c(C(=O)c2ccc(Cl)cc2)sc2ccccc12				IC50 [4]: 1000 nM; IC50 [5]: 1000 nM
COc1ccc(-n2nc3c4ccccc4[nH]cc-3c2=O)cc1	0.1	5		
CCCOc1cc2c(cn1)[nH]c1ccccc12	5	591		
CCOC(=O)c1ncn2c1C1CCCN1C(=O)c1cc(C#C[Si](C)(C)C)ccc1-2 (stereo unspecified)	200	4		
CSc1nccc(-c2ccc(S(=O)(=O)Nc3ccc(Cl)cc3)s2)n1				IC50 [4]: > 10000 nM; IC50 [5]: 470 nM
Cn1c(=O)c2cc(Cl)ccc2n2cnc(C(=O)OC(C)(C)C)c12			17.3	Ki [2]: 0.65 nM
CCOC(=O)c1ncn2c3ccc(C#C[Si](C)(C)C)cc3c(=O)n(C)c12	121	5		
C#Cc1ccc2c(c1)C(c1ccccc1)=NCC(=O)N2C	76	7		

Compound	Kd [1] [nM]	Kd [2] [nM]	Ki [3] [nM]	further results
CSC1SC(C(=O)c2cccc([N+](=O)[O-])c2)C2CC(C)(C)CC(=O)C12 (stereo unspecified)				IC50 [4]: > 10000 nM; IC50 [5]: > 10000 nM
CCc1ncn2c3ccc(Cl)cc3c(=O)n(C)c12			408	Ki [2]: 182 nM
CN1C(=O)CN=C(c2ccccc2)c2ccccc21				IC50 [4]: > 10000 nM; IC50 [5]: > 10000 nM
CCOCc1ncn2c3ccc(Cl)cc3c(=O)n(C)c12			500	Ki [2]: 83 nM
Cn1c(=O)c2cc(Cl)ccc2n2cnc(CO)c12			> 300	Ki [2]: > 300 nM
CC(C)(C)OC(=O)c1cc2c3ccccc3nc-2c[nH]1	1	111		
CC(=O)NC1N=C(c2ccccc2)c2ccccc2NC1=O (stereo unspecified)				IC50 [4]: > 10000 nM; IC50 [5]: > 10000 nM
O=C1C2C=Nc3ccccc3C2=NN1c1ccccc1 (stereo unspecified) [CGS-8216]	8.3	200		
CSC1SC(C(=O)c2ccc(Cl)cc2)C2CCCC(=O)C12 (stereo unspecified)				IC50 [4]: 550 nM; IC50 [5]: 580 nM
CC(=O)c1ncn2c3ccc(Cl)cc3c(=O)n(C)c12			17500	Ki [2]: 2610 nM
CCCCCc1ncn2c3ccc(Cl)cc3c(=O)n(C)c12			2050	Ki [2]: 369 nM
Cn1c(=O)c2cc(C#C[Si](C)(C)C)ccc2n2cnc(C(=O)OC(C)(C)C)c12	197	58		
CCOC(=O)c1cc2c(cn1)[nH]c1ccccc12	1			
CCOC(=O)c1[nH]cc2nc3cc(OC)c(OC)cc3c-2c1CC	8	1		
COC(=O)c1cc2c(cn1)[nH]c1ccccc12 [BETA-CCM]	1	58		
CCOc1cc2c(cn1)[nH]c1ccccc12	1.2	826		
